Calls of active or inactive are those of the source. The calls are words filed in the database; no cut-off is given here.
Experiments:
[1] = biological target: GABA-A receptor; alpha-1/beta-3/gamma-2 (Homo sapiens) (UniProt P14867+P18507+P28472); experiment: Inhibition of human GABA alpha1beta3gamma2 receptor at 10 uM relative to control; format: protein-complex assay
[2] = biological target: Estrogen receptor (Homo sapiens) (UniProt P03372); experiment: Inhibition of human ERalpha receptor at 10 uM relative to control
[3] = biological target: D(1B) dopamine receptor (Homo sapiens) (UniProt P21918); experiment: Inhibition of human dopamine D5 receptor at 10 uM relative to control
D(3) dopamine receptor [4] = biological target: T1, D(3) dopamine receptor (Homo sapiens, UniProt P35462); experiment: Inhibition of human dopamine D3 receptor at 10 nM relative to control
[5] = biological target: D(1A) dopamine receptor (Homo sapiens) (UniProt P21728); experiment: Inhibition of human dopamine D1 receptor at 10 uM relative to control
[6] = biological target: Calcitonin receptor (Homo sapiens) (UniProt P30988); experiment: Inhibition of human calcitonin receptor at 10 uM relative to control
[7] = biological target: Natriuretic peptides A (Cavia porcellus) (UniProt P27596); experiment: Inhibition of guinea pig atrial natriuretic factor at 10 uM relative to control; conditions: Cardiac atrium
[8] = biological target: Type-1 angiotensin II receptor (Homo sapiens) (UniProt P30556); experiment: Inhibition of human angiotensin AT1 receptor at 10 uM relative to control
[9] = biological target: Androgen receptor (Rattus norvegicus) (UniProt P15207); experiment: Inhibition of rat androgen receptor at 10 uM relative to control
[10] = biological target: Beta-3 adrenergic receptor (Homo sapiens) (UniProt P13945); experiment: Inhibition of human beta3 adrenergic receptor at 10 uM relative to control
[11] = biological target: Alpha-2C adrenergic receptor (Homo sapiens) (UniProt P18825); experiment: Inhibition of human alpha2C adrenergic receptor at 10 uM relative to control
[12] = biological target: Adrenergic receptor alpha-1 (Rattus norvegicus) (UniProt P15823+P23944+P43140); experiment: Inhibition of rat alpha1 adrenergic receptor at 10 uM relative to control
[13] = biological target: Adenosine receptor A1 (Homo sapiens) (UniProt P30542); experiment: Inhibition of human adenosine A1 receptor at 10 uM relative to control
[14] = biological target: Neutrophil elastase (Homo sapiens) (UniProt P08246); experiment: Inhibition of human neutrophil elastase 2 at 30 uM relative to control
Caspase-7 (Homo sapiens) = Caspase-7 (Homo sapiens) (UniProt P55210); experiment: Inhibition of human caspase 7 at 10 uM relative to control
[15] = biological target: Nitric oxide synthase 1 (Rattus norvegicus) (UniProt P29476); experiment: Inhibition of rat nNOS at 10 uM relative to control
[16] = biological target: Polyunsaturated fatty acid 5-lipoxygenase (Homo sapiens) (UniProt P09917); experiment: Inhibition of human 5-lipoxygenase at 10 uM relative to control
Mu-type opioid receptor [17] = biological target: T2, Mu-type opioid receptor (Homo sapiens, UniProt P35372); experiment: Inhibition of human mu opioid receptor at 10 uM relative to control
D(3) dopamine receptor [18] = biological target: T1, D(3) dopamine receptor; experiment: Inhibition of human dopamine D3 receptor at 10 uM relative to control
Rattus norvegicus [19] = experiment: Antiinsomnic activity in rat EEG model assessed as increase in delta sleep time at 15 mg/kg, po; format: functional, organism-based; design: dose 15 mg/kg
Method in brief: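 Rats with EEG telemetry given 15 mg/kg orally during their active period, vehicle 20% Vitamin E TPGS in water. Sleep architecture (active wake, light sleep, delta and REM sleep) scored from EEG.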

[20] = biological target: Vasopressin V1a receptor (Homo sapiens) (UniProt P37288); experiment: Inhibition of human V1A receptor at 10 uM relative to control
Rattus norvegicus [21] = organism: Rattus norvegicus; experiment: Inhibition of rat GABA transporter at 10 uM relative to control
[22] = biological target: Substance-K receptor (Homo sapiens) (UniProt P21452); experiment: Inhibition of human NK2 receptor at 10 uM relative to control
[23] = biological target: T3, 5-hydroxytryptamine receptor 2B (Homo sapiens, UniProt P41595); experiment: Inhibition of human 5-HT2B receptor at 10 nM relative to control
[24] = biological target: T3, 5-hydroxytryptamine receptor 2B; experiment: Inhibition of human 5-HT2B receptor at 10 uM relative to control
Rattus norvegicus [25] = organism: Rattus norvegicus; experiment: Inhibition of rat 5-HT2 receptor at 10 uM relative to control
[26] = biological target: 5-hydroxytryptamine receptor 1B (Rattus norvegicus) (UniProt P28564); experiment: Inhibition of rat 5-HT1B receptor at 0.1 uM relative to control
[27] = biological target: 5-hydroxytryptamine receptor 1B (Rattus norvegicus) (UniProt P28564); experiment: Inhibition of rat 5-HT1B receptor at 1 uM relative to control
[28] = biological target: T4, 5-hydroxytryptamine receptor 1A (Homo sapiens) (UniProt P08908); experiment: Inhibition of human 5-HT1A receptor at 0.1 uM relative to control
T4 sequence (whole entry): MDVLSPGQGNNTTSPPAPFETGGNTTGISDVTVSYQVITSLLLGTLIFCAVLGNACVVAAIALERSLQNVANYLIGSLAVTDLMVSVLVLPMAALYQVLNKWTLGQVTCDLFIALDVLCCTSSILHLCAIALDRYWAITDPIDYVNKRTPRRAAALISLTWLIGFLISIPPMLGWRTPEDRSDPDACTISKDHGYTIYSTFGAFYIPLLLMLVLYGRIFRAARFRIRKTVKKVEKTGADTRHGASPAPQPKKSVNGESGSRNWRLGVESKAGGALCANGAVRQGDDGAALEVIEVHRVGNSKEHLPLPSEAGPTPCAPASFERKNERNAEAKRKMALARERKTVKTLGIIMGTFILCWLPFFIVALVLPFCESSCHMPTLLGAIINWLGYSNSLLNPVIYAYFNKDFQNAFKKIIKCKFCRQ

[29] = biological target: T4, 5-hydroxytryptamine receptor 1A (Homo sapiens); experiment: Inhibition of human 5-HT1A receptor at 1 uM relative to control
[30] = biological target: Small conductance calcium-activated potassium channel (Rattus norvegicus) (UniProt P70604+P70606+P70605); experiment: Inhibition of rat potassium channel [SKCA] at 10 uM relative to control; format: protein assay
Cricetinae = experiment: Inhibition of hamster ATP-sensitive potassium channel at 10 uM relative to control
Rattus norvegicus [31] = organism: Rattus norvegicus; experiment: Inhibition of rat ATP-sensitive potassium channel at 10 uM relative to control
Mu-type opioid receptor [32] = biological target: T2, Mu-type opioid receptor; experiment: Inhibition of human mu opioid receptor at 10 nM relative to control
Mu-type opioid receptor [33] = biological target: T2, Mu-type opioid receptor; experiment: Inhibition of human mu opioid receptor at 0.1 uM relative to control
Mu-type opioid receptor [34] = biological target: T2, Mu-type opioid receptor; experiment: Inhibition of human mu opioid receptor at 1 uM relative to control
[35] = biological target: Muscarinic acetylcholine receptor M3 (Homo sapiens) (UniProt P20309); experiment: Inhibition of human muscarinic M3 receptor at 10 uM relative to control
[36] = biological target: Muscarinic acetylcholine receptor M1 (Homo sapiens) (UniProt P11229); experiment: Inhibition of human muscarinic M1 receptor at 10 uM relative to control
[37] = biological target: Melanocortin receptor 4 (Homo sapiens) (UniProt P32245); experiment: Inhibition of human MC4 receptor at 10 uM relative to control
[38] = biological target: Histamine H4 receptor (Homo sapiens) (UniProt Q9H3N8); experiment: Inhibition of human histamine H4 receptor at 10 uM relative to control

T2 sequence (P35372 whole entry): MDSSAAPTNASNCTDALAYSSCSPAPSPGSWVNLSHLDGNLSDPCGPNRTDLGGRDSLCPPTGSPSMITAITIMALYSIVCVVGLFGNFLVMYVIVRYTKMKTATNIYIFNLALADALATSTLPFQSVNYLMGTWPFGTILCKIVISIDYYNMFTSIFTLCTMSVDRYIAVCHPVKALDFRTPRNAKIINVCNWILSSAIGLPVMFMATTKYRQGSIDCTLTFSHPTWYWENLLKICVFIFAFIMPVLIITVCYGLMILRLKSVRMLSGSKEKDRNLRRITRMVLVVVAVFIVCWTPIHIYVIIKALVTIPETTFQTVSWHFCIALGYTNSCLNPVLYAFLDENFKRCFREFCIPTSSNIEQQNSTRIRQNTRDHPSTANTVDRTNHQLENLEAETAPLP
Sequence of 5-hydroxytryptamine receptor 1B (Rattus norvegicus) (P28564 whole entry): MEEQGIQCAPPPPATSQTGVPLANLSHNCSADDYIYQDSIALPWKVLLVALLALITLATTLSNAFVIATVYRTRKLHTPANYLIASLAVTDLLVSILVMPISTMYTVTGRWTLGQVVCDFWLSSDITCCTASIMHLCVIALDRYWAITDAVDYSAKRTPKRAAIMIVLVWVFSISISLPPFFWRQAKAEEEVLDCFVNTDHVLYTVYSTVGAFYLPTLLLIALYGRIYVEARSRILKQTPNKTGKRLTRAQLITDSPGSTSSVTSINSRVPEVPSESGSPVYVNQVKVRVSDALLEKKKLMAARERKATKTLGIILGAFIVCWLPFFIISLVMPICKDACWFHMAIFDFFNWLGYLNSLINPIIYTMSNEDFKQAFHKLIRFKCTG
T3 sequence (P41595 whole entry): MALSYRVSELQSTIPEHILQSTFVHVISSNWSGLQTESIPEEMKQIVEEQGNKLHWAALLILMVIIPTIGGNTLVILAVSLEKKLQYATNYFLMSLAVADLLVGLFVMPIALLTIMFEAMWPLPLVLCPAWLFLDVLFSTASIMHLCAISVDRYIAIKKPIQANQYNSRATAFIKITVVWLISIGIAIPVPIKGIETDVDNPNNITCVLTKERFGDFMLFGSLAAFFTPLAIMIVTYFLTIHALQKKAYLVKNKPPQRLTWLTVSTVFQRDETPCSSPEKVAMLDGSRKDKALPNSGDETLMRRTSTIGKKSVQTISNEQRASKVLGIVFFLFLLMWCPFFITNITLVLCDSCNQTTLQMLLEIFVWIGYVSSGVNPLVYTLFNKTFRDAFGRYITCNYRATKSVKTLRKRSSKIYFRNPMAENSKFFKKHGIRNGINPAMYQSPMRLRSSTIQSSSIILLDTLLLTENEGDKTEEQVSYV
T1 sequence (P35462 whole entry): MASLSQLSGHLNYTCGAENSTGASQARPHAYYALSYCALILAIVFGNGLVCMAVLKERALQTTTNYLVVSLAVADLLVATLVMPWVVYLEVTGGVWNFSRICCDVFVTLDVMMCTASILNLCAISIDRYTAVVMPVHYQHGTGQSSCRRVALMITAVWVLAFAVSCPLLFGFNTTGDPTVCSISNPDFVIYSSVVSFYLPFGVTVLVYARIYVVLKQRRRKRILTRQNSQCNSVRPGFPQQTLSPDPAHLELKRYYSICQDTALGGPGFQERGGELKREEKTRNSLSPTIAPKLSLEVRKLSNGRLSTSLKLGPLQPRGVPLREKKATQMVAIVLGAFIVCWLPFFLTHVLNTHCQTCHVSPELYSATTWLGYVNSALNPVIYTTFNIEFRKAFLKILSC
Sequence of Melanocortin receptor 4 (Homo sapiens) (P32245 whole entry): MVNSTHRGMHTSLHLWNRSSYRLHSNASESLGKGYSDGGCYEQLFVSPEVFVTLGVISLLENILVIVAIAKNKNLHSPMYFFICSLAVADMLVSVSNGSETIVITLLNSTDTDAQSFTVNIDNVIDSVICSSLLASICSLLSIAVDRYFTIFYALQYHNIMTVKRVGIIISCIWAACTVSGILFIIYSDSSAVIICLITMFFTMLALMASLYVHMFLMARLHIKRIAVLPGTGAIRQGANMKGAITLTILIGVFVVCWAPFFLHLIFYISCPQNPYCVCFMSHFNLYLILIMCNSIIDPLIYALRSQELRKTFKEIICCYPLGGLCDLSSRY
Sequence of Caspase-7 (Homo sapiens) (P55210 24-198 limits assumed): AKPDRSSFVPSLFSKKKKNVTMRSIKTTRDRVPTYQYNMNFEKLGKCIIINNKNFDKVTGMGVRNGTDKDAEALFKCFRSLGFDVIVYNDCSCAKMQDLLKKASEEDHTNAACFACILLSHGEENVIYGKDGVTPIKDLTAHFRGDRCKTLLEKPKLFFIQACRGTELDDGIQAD
Sequence of Caspase-7 (Homo sapiens) (P55210 207-303 limits assumed): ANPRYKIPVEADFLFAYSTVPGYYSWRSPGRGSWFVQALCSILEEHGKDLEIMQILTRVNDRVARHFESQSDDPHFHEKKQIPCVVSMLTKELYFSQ
Sequence of Calcitonin receptor (Homo sapiens) (P30988 whole entry): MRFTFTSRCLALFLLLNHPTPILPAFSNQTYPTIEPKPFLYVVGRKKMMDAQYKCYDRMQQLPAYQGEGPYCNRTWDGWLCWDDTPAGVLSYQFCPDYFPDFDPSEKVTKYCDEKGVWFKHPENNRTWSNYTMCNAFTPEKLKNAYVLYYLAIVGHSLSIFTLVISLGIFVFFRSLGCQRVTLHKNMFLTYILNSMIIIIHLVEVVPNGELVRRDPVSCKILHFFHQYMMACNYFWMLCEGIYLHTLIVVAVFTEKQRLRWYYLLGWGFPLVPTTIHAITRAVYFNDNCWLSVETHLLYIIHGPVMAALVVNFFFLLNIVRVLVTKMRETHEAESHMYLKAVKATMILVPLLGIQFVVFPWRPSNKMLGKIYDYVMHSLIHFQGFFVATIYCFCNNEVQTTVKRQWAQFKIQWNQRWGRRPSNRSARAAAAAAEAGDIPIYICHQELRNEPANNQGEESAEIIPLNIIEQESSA
Sequence of D(1A) dopamine receptor (Homo sapiens) (P21728 whole entry): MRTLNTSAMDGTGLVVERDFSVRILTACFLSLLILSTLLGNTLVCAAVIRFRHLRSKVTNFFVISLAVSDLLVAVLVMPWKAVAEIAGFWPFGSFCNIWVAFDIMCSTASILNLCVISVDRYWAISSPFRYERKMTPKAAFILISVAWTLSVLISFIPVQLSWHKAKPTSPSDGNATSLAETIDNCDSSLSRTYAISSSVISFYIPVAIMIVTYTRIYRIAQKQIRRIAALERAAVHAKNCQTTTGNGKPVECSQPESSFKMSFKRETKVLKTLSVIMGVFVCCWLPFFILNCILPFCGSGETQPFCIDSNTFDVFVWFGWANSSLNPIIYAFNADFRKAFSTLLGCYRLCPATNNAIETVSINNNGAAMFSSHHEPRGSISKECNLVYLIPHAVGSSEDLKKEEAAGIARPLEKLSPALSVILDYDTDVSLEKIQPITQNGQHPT
Sequence of Nitric oxide synthase 1 (Rattus norvegicus) (P29476 whole entry): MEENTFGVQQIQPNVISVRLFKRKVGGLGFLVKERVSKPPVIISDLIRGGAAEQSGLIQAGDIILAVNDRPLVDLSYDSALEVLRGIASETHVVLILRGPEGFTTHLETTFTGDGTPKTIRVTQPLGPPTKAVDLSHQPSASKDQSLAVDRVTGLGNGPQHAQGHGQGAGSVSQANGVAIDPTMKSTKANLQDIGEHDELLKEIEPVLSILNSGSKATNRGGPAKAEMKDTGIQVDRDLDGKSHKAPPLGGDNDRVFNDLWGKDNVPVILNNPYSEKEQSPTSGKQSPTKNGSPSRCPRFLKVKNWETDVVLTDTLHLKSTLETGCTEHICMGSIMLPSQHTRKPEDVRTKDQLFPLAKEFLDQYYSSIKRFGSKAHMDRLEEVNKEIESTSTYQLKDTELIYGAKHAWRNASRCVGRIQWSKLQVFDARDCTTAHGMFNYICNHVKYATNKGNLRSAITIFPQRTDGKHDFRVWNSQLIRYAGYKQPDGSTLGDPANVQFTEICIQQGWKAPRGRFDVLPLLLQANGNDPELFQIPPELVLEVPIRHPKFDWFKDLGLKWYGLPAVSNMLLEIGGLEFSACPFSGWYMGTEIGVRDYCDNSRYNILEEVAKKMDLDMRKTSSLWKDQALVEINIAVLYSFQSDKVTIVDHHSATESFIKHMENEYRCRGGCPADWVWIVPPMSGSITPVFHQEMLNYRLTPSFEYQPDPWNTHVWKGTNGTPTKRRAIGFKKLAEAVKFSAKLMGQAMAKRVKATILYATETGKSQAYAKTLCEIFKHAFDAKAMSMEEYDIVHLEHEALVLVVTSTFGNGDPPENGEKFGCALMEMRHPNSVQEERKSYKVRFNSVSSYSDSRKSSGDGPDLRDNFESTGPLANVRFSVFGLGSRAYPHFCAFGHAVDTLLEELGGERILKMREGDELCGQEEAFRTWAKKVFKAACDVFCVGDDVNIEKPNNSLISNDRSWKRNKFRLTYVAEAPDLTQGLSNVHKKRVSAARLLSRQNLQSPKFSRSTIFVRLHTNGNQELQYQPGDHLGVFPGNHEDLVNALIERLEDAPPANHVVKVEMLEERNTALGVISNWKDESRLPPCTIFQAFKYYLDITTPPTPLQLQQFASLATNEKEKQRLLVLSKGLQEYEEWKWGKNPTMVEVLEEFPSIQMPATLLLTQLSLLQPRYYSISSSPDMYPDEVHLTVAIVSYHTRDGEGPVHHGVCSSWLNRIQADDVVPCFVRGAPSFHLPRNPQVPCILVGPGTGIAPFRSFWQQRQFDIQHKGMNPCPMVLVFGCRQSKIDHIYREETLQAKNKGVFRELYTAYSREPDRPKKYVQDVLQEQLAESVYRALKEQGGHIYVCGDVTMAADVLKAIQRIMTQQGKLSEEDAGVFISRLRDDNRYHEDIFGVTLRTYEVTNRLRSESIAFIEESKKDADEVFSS
Sequence of Neutrophil elastase (Homo sapiens) (P08246 whole entry): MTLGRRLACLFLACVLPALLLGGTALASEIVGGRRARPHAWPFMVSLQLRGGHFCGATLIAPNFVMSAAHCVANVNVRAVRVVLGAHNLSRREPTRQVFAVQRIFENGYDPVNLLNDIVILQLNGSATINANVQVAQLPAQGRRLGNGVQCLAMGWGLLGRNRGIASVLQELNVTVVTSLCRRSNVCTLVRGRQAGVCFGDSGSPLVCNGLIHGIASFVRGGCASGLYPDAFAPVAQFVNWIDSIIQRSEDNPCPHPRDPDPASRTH

In the case of `COc1ccc(CNC(=O)c2cc(-c3cc(Cl)cc(Cl)c3)cnc2-c2cccnc2)cc1OC`, the inhibition [1] is reported as 21%, the inhibition [2] is reported as 20% and the inhibition [3] is reported as 3%. For the same compound, the inhibition (D(3) dopamine receptor [4]) was 5%, the inhibition [5] was 2% and the inhibition [6] was 9%. The inhibition [7] was 1%, the inhibition [8] was 14% and the inhibition [9] was 7%. For the same compound, the inhibition [10] was 24%, the inhibition [11] was 5% and the inhibition [12] was -4%. It also gave an inhibition [13] of 22%, an inhibition [14] of -2% and an inhibition (Caspase-7 (Homo sapiens)) of 1%. The inhibition [15] was -1%, the inhibition [16] was 44% and the inhibition (Mu-type opioid receptor [17]) was 62%. For the same compound, the inhibition (D(3) dopamine receptor [18]) was 51%, the Activity (Rattus norvegicus [19]) was “Active” and the inhibition [20] was 0%. The inhibition (Rattus norvegicus [21]) was 3%, the inhibition [22] was 25% and the inhibition [23] was 6%. It also gave an inhibition [24] of 84%, an inhibition (Rattus norvegicus [25]) of 17% and an inhibition [26] of 9%. It also gave an inhibition [27] of 30%, an inhibition [28] of 10% and an inhibition [29] of 41%. It also gave an inhibition [30] of 9%, an inhibition (Cricetinae) of 0% and an inhibition (Rattus norvegicus [31]) of 0%. The inhibition (Mu-type opioid receptor [32]) was -3%, the inhibition (Mu-type opioid receptor [33]) was -3% and the inhibition (Mu-type opioid receptor [34]) was 26%. The inhibition [35] was -2%, the inhibition [36] was 0% and the inhibition [37] was 6%. It also gave an inhibition [38] of 9%.

Reference: ChEMBL document CHEMBL3098111, “Discovery of 2,5-diarylnicotinamides as selective orexin-2 receptor antagonists (2-SORAs)” (Bioorg Med Chem Lett, 2013)
